Reference: the array DNA melting data of Ke et al. (doi:10.1101/2024.01.08.574731)

Assays:
[1] = melting temperature; fluorescence melt of hairpins on a sequencing array, two-state fit, raised by 9.35 °C to match UV melts; settings: sodium 0.088 M
Procedure, shortened: (§1)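 On a sequenced MiSeq flow cell, library hairpins with annealed Cy3 and quencher oligos were imaged for Cy3 fluorescence in 2.5 °C steps up to 60 °C, in 50 mM Na-HEPES pH 8.0, 25 mM NaCl. Normalisation used pre-quench Cy3 and control constructs. Bootstrapped two-state fits gave melting temperature and folding enthalpy, combined by inverse variance across four replicates and with fitted temperatures raised by 9.35 °C to match UV melts.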

[2] = folding enthalpy; higher = less favourable; fluorescence melt of hairpins on a sequencing array, two-state fit; settings: sodium 0.088 M
Procedure, shortened: as §1

Sequence	Tm [1]	folding enthalpy [2]
GATCTGCTGCAGATC ((((((...))))))	50.4 °C	-41.4 kcal/mol
GCTGGGGGAAACTCCGGC ((.((.(....).)).))	47.1 °C	-31.1 kcal/mol
GCATCGCGAAAGCCAAGC ((.(.((....)).).))	27.5 °C	-9.2 kcal/mol
GAATACGAAAGTATCTTC ((((((....)))..)))	46.2 °C	-28.1 kcal/mol
GACTTACGAAAGTAGGTC (((.(((....))).)))	49.3 °C	-27.5 kcal/mol
GACGGTGGAAACGCTGTC (((.(.(....).).)))	40.9 °C	-22.2 kcal/mol
GCTTAGCGAAAGCAGAGC (((..((....))..)))	50 °C	-19 kcal/mol
GAGGAACCGAAAGGTCTC (((..(((....))))))	35.2 °C	-15.4 kcal/mol
GCCGTTGGAAACAGTGGC (((..((....))..)))	43.6 °C	-14.4 kcal/mol
GGAACCGAAAGGTACTCC ((((((....)))..)))	33.3 °C	-12.6 kcal/mol
GTAAAGGAAACTTTAC ((((((....))))))	40.6 °C	-32.6 kcal/mol
GATCTCGCATGAGATC ((((((....))))))	61.6 °C	-44.8 kcal/mol
GGCTTTCGAAAGAATGCC (((.(((....))).)))	54.8 °C	-41 kcal/mol
GCGGGGCGAAAGCCAGGC ((..(((....)))..))	59.1 °C	-17.5 kcal/mol
GATCCGGATCGGATC ((((((...))))))	55.6 °C	-35.4 kcal/mol
GCGGACGGAAACGCCCGC ((((.((....)).))))	67.8 °C	-36.7 kcal/mol
GCGTGCGTACGC ((((....))))	64.8 °C	-13.7 kcal/mol
GGCCTTACGAAAGTAGCC (((..(((....))))))	36.8 °C	-22.1 kcal/mol
GCGATCTTTCGC ((((....))))	51.4 °C	-27.5 kcal/mol
GTCGTCGGAAACGACAAC ((.((((....)))).))	47.4 °C	-13 kcal/mol
GTTCTTGGAAACAAGAAC (((((((....)))))))	55.5 °C	-41.7 kcal/mol
GCACAGCGAAAGCGCTGC (((..((....))..)))	49.2 °C	-14.8 kcal/mol
GCATGCGGAAACGCATAC (.(((((....))))).)	44 °C	-9.77 kcal/mol

Sequence	Tm [1]	folding enthalpy [2]
GATCTGCGGTCAGATC ((((((....))))))	49.7 °C	-32.9 kcal/mol
GCTTACGAAAGTACAGC ((((((....))).)))	41.4 °C	-23.4 kcal/mol
GCGTCCGAAAGGATCCGC ((((((....)))..)))	44.7 °C	-21.2 kcal/mol
GATCAGATCCCTGATC ((((((....))))))	48.3 °C	-31.8 kcal/mol
GCGTCTACGAAAGTACGC (((..(((....))))))	47.6 °C	-28.4 kcal/mol
GCCAGGGGAAACCCCGAC (.(.(((....))).).)	32.6 °C	-9.47 kcal/mol
GCCTACGAAAGTATTGGC ((((((....)))..)))	43.4 °C	-20.5 kcal/mol
GCTTTGGGAAACCAAAGC (((((((....)))))))	65 °C	-47.1 kcal/mol
GGTTTCCGAAAGGACACC (((.(((....))).)))	49 °C	-39 kcal/mol
GGGTGAACGAAAGTTCCC (((..(((....))))))	50.1 °C	-14.9 kcal/mol
GTAGCGGGAAACCGCTGC (.(((((....))))).)	59.7 °C	-17.3 kcal/mol
GGGGATGGAAACATTCCC (((.(((....))).)))	51.6 °C	-40.9 kcal/mol
GTGGTCGGAAACGGTCAC (((..((....))..)))	44.2 °C	-23 kcal/mol
GCCAAACGAAAGTTGGGC (((.(((....))).)))	61.4 °C	-37.2 kcal/mol
GCAGCGGGAAACCGCCGC ((.((((....)))).))	55.2 °C	-18.6 kcal/mol
GTTGAGGCGAAAGCCAAC (((..(((....))))))	40.7 °C	-14.6 kcal/mol
GTGGCTGGAAACGGCCAC (((((.(....).)))))	64 °C	-47.5 kcal/mol
GCTAAGCGAAAGCTATGC ((..(((....)))..))	43.5 °C	-20.4 kcal/mol
GCTATGCGAAAGCATGGC ((.((((....)))).))	65 °C	-32 kcal/mol
GTTAGCGAAAGCTCGAAC ((((((....)))..)))	22.9 °C	-7.85 kcal/mol
CGCAACGGAAACGTGGCG (((.(((....))).)))	57.7 °C	-46.5 kcal/mol
GGGAACGAAAGTTACCC ((((((....))).)))	53.8 °C	-30 kcal/mol
GATCATCGGATGATC ((((((...))))))	45.9 °C	-36.9 kcal/mol

Sequence	Tm [1]	folding enthalpy [2]
GCTTCTCGAAAGAGCAGC (((.(((....))).)))	46.8 °C	-24 kcal/mol
GCAGAGCGAAAGCCTTGC (((..((....))..)))	43.5 °C	-14.5 kcal/mol
GAACGTGGAAACACGCTC ((.((((....)))).))	44 °C	-18.2 kcal/mol
GTGTTTCGAAAGAAGCAC (((.(((....))).)))	51 °C	-38.1 kcal/mol
GCCTCGCGAAAGCGATGC ((.((((....)))).))	58.2 °C	-16.7 kcal/mol
GCGACGCGAAAGCAACGC (((..((....))..)))	54.2 °C	-16.8 kcal/mol
GTGGCCGAAAGGCTACAC ((((((....)))..)))	58.2 °C	-13.5 kcal/mol
GATCTAACCTAGATC ((((((...))))))	38.1 °C	-29 kcal/mol
GATCGATTGTCGATC ((((((...))))))	51.3 °C	-35.5 kcal/mol
GGTTGGGGAAACCCAGTC (..((((....))))..)	30.4 °C	-8.72 kcal/mol
GTTGAAGAAATTCAAC ((((((....))))))	45.8 °C	-27.1 kcal/mol
GCGTTAGGAAACTGACGC ((((.((....)).))))	53.6 °C	-42.5 kcal/mol
CGATGCGGAAACGCTTCG (((.(((....))).)))	53 °C	-41.7 kcal/mol
GGGTCGGGAAACCGGCCC (((.(((....))).)))	67.1 °C	-36.3 kcal/mol
GATCCTAGGCAGGATC ((((((....))))))	53.3 °C	-35.4 kcal/mol
GTCCGCCGAAAGGCTGAC (((.(((....))).)))	57.3 °C	-21.9 kcal/mol
GGTAATACGAAAGTAACC (((..(((....))))))	22.7 °C	-9.63 kcal/mol
GATCGATTATCGATC ((((((...))))))	52.7 °C	-38.5 kcal/mol
GGTAGCGAAAGCTAAACC ((((((....)))..)))	42.8 °C	-15 kcal/mol
ATACAGAAATGTAT (((((....)))))	25.3 °C	-10.4 kcal/mol
GCCAGTCGAAAGACGGGC (((.(((....))).)))	68.6 °C	-35 kcal/mol
GTGGACGGAAACGCCCAC ((((.((....)).))))	53.2 °C	-56.1 kcal/mol
GATCGGGTCCCCGATC ((((((....))))))	61.3 °C	-40.4 kcal/mol

Sequence	Tm [1]	folding enthalpy [2]
GATCCGGGAAACCGAATC (((.(((....))).)))	38.2 °C	-24.5 kcal/mol
GAGAGTGAAAACTCTC ((((((....))))))	53.9 °C	-32.1 kcal/mol
GCGAACATCGC ((((...))))	45.6 °C	-17.1 kcal/mol
GGTTCCGAAAGGACTACC ((((((....)))..)))	36.1 °C	-15.3 kcal/mol
GGTTCACGAAAGTGTACC (((.(((....))).)))	52.4 °C	-36.4 kcal/mol
GTTTGGCGAAAGCCAAC (((.(((....))))))	48.7 °C	-11.1 kcal/mol
GTATGCGGAAACACATAC (((((.(....).)))))	39.8 °C	-32.8 kcal/mol
GTAAACGGAAACGCTTAC ((((.((....)).))))	37.1 °C	-29.5 kcal/mol
GCGGACGAAAGTCTACGC ((((((....)))..)))	52.2 °C	-28.8 kcal/mol
GGTGTGGGAAACCACATC (.(((((....))))).)	51.2 °C	-21.1 kcal/mol
GATCCGTTATCGGATC ((((((....))))))	59.2 °C	-36 kcal/mol
GGTCATCGAAAGATCACC (((.(((....))).)))	35.7 °C	-30.2 kcal/mol
GCGGCAGCGAAAGCTCGC (((..(((....))))))	51.5 °C	-11.7 kcal/mol
GAAATCGGAAACGGTTTC ((((.((....)).))))	46.5 °C	-31.6 kcal/mol
GTGCACGAAAGTGTGCAC ((((((....)))..)))	62.6 °C	-34 kcal/mol
GTGCCGTCGAAAGACCAC (((..(((....))))))	49.7 °C	-6.11 kcal/mol
GACCGCGGAAACACGGTC (((((.(....).)))))	55.5 °C	-52 kcal/mol
GCCCTGCGAAAGCCAGGC (((..((....))..)))	53 °C	-15.7 kcal/mol
GCCGAGCGAAAGCCCCGC ((.(.((....)).).))	32.2 °C	-12.1 kcal/mol
GTGTGCGAAAGCAAGCAC ((((((....)))..)))	43.5 °C	-18.9 kcal/mol
GTTCCTGGAAACAGGAAC (((((((....)))))))	63.5 °C	-40.9 kcal/mol
GATCTGACTCCAGATC ((((((....))))))	46.6 °C	-33.9 kcal/mol
GGTTTCCGAAAGGAACC (((.(((....))))))	51.8 °C	-19.8 kcal/mol
